# Source: ChEMBL document CHEMBL4689842, “EUbOPEN Chemogenomics Library wave 1” (2021)
# Assays:
# U2OS = test: Multiplex assay against U2OS; type: toxicity, cell-based; settings: human
# Outline: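 Phenotypes for tubulin, mitochondrial mass and membrane permeability are expressed as per cents of healthy-nucleus cells. Cells were stained live at seeding with Hoechst33342, BioTracker Green Microtubule Cytoskeleton Dye, MitoTracker Red and Annexin V Alexa Fluor 680, then imaged after compound addition on a CQ1 microscope at 37°C and 5% CO2. Machine-learning gating in CellPathfinder separated Hoechst high-intensity objects from normal cells, divided normal cells by nuclear state (healthy, pyknosed, fragmented) and divided pyknosed cells into mitotic or apoptotic.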
# Fibroblast = test: Incucyte cell viability with human fibroblast; type: toxicity, cell-based; settings: 10 µM, compound concentration 10 uM; further: filed as whole numbers so only -1 and 0 and 1 occur
# [1] = 12 h, 1 µM, compound concentration 1 uM, replicate 1
# [2] = 12 h, 1 µM, compound concentration 1 uM, replicate 2
# [3] = 12 h, 10 µM, compound concentration 10 uM, replicate 1
# [4] = 12 h, 10 µM, compound concentration 10 uM, replicate 2
# [5] = 24 h, 1 µM, compound concentration 1 uM, replicate 1
# [6] = 24 h, 1 µM, compound concentration 1 uM, replicate 2
# [7] = 24 h, 10 µM, compound concentration 10 uM, replicate 1
# [8] = 24 h, 10 µM, compound concentration 10 uM, replicate 2
# [9] = 48 h, 1 µM, compound concentration 1 uM, replicate 1
# [10] = 48 h, 1 µM, compound concentration 1 uM, replicate 2
# [11] = 48 h, 10 µM, compound concentration 10 uM, replicate 1
# [12] = 48 h, 10 µM, compound concentration 10 uM, replicate 2
compound,measurement,setting,value
COc1ccc(NS(=O)(=O)c2sc3ccc(Cl)cc3c2C)cc1N1CCNCC1.Cl,Population Apoptotic (%),U2OS; [1],57%
same,Population Fragmented Nuclei (%),U2OS; [1],12%
same,Population Healthy Nuclei (%),U2OS; [1],74%
same,Population Hoechst High Intensity Objects (%),U2OS; [1],6%
same,Population Membrane Permeable-Phenotype (%),U2OS; [1],6%
same,Population Mitochondria Different-Phenotype (%),U2OS; [1],11%
same,Population Mitotic Cells (%),U2OS; [1],42%
same,Population Normal (%),U2OS; [1],93%
same,Population Pyknosed Nuclei (%),U2OS; [1],12%
same,Population Tubulin-Different-Phenotype (%),U2OS; [1],10%
same,Total Cell Count,U2OS; [1],172
same,Population Apoptotic (%),U2OS; [2],28%
same,Population Fragmented Nuclei (%),U2OS; [2],13%
same,Population Healthy Nuclei (%),U2OS; [2],69%
same,Population Hoechst High Intensity Objects (%),U2OS; [2],12%
same,Population Membrane Permeable-Phenotype (%),U2OS; [2],0%
same,Population Mitochondria Different-Phenotype (%),U2OS; [2],26%
same,Population Mitotic Cells (%),U2OS; [2],71%
same,Population Normal (%),U2OS; [2],87%
same,Population Pyknosed Nuclei (%),U2OS; [2],16%
same,Total Cell Count,U2OS; [2],69
same,Population Apoptotic (%),U2OS; [3],43%
same,Population Fragmented Nuclei (%),U2OS; [3],12%
same,Population Healthy Nuclei (%),U2OS; [3],57%
same,Population Hoechst High Intensity Objects (%),U2OS; [3],5%
same,Population Membrane Permeable-Phenotype (%),U2OS; [3],29%
same,Population Mitochondria Different-Phenotype (%),U2OS; [3],97%
same,Population Mitotic Cells (%),U2OS; [3],56%
same,Population Normal (%),U2OS; [3],94%
same,Population Pyknosed Nuclei (%),U2OS; [3],30%
same,Population Tubulin-Different-Phenotype (%),U2OS; [3],97%
same,Total Cell Count,U2OS; [3],162
same,Population Apoptotic (%),U2OS; [4],61%
same,Population Fragmented Nuclei (%),U2OS; [4],14%
same,Population Healthy Nuclei (%),U2OS; [4],56%
same,Population Hoechst High Intensity Objects (%),U2OS; [4],4%
same,Population Membrane Permeable-Phenotype (%),U2OS; [4],25%
same,Population Mitochondria Different-Phenotype (%),U2OS; [4],100%
same,Population Mitotic Cells (%),U2OS; [4],38%
same,Population Normal (%),U2OS; [4],95%
same,Population Pyknosed Nuclei (%),U2OS; [4],29%
same,Population Tubulin-Different-Phenotype (%),U2OS; [4],94%
same,Total Cell Count,U2OS; [4],49
same,Population Apoptotic (%),U2OS; [5],52%
same,Population Healthy Nuclei (%),U2OS; [5],76%
same,Population Hoechst High Intensity Objects (%),U2OS; [5],5%
same,Population Membrane Permeable-Phenotype (%),U2OS; [5],3%
same,Population Mitochondria Different-Phenotype (%),U2OS; [5],10%
same,Population Mitotic Cells (%),U2OS; [5],48%
same,Population Normal (%),U2OS; [5],95%
same,Population Pyknosed Nuclei (%),U2OS; [5],13%
same,Population Tubulin-Different-Phenotype (%),U2OS; [5],6%
same,Total Cell Count,U2OS; [5],174
same,Population Apoptotic (%),U2OS; [6],33%
same,Population Fragmented Nuclei (%),U2OS; [6],10%
same,Population Healthy Nuclei (%),U2OS; [6],77%
same,Population Hoechst High Intensity Objects (%),U2OS; [6],3%
same,Population Membrane Permeable-Phenotype (%),U2OS; [6],5%
same,Population Mitochondria Different-Phenotype (%),U2OS; [6],13%
same,Population Mitotic Cells (%),U2OS; [6],66%
same,Population Normal (%),U2OS; [6],96%
same,Population Pyknosed Nuclei (%),U2OS; [6],12%
same,Population Tubulin-Different-Phenotype (%),U2OS; [6],5%
same,Total Cell Count,U2OS; [6],67
same,Population Apoptotic (%),U2OS; [7],61%
same,Population Fragmented Nuclei (%),U2OS; [7],17%
same,Population Healthy Nuclei (%),U2OS; [7],51%
same,Population Hoechst High Intensity Objects (%),U2OS; [7],7%
same,Population Membrane Permeable-Phenotype (%),U2OS; [7],35%
same,Population Mitochondria Different-Phenotype (%),U2OS; [7],98%
same,Population Mitotic Cells (%),U2OS; [7],38%
same,Population Normal (%),U2OS; [7],92%
same,Population Pyknosed Nuclei (%),U2OS; [7],31%
same,Population Tubulin-Different-Phenotype (%),U2OS; [7],95%
same,Total Cell Count,U2OS; [7],200
same,Population Apoptotic (%),U2OS; [8],68%
same,Population Fragmented Nuclei (%),U2OS; [8],16%
same,Population Healthy Nuclei (%),U2OS; [8],47%
same,Population Hoechst High Intensity Objects (%),U2OS; [8],2%
same,Population Membrane Permeable-Phenotype (%),U2OS; [8],55%
same,Population Mitochondria Different-Phenotype (%),U2OS; [8],97%
same,Population Mitotic Cells (%),U2OS; [8],32%
same,Population Normal (%),U2OS; [8],97%
same,Population Pyknosed Nuclei (%),U2OS; [8],35%
same,Population Tubulin-Different-Phenotype (%),U2OS; [8],91%
same,Total Cell Count,U2OS; [8],51
same,Population Apoptotic (%),U2OS; [9],36%
same,Population Fragmented Nuclei (%),U2OS; [9],8%
same,Population Healthy Nuclei (%),U2OS; [9],82%
same,Population Hoechst High Intensity Objects (%),U2OS; [9],3%
same,Population Membrane Permeable-Phenotype (%),U2OS; [9],3%
same,Population Mitochondria Different-Phenotype (%),U2OS; [9],8%
same,Population Mitotic Cells (%),U2OS; [9],64%
same,Population Pyknosed Nuclei (%),U2OS; [9],9%
same,Population Tubulin-Different-Phenotype (%),U2OS; [9],6%
same,Total Cell Count,U2OS; [9],178
same,Population Apoptotic (%),U2OS; [10],22%
same,Population Fragmented Nuclei (%),U2OS; [10],13%
same,Population Healthy Nuclei (%),U2OS; [10],73%
same,Population Hoechst High Intensity Objects (%),U2OS; [10],4%
same,Population Membrane Permeable-Phenotype (%),U2OS; [10],7%
same,Population Mitochondria Different-Phenotype (%),U2OS; [10],20%
same,Population Mitotic Cells (%),U2OS; [10],77%
same,Population Normal (%),U2OS; [10],96%
same,Population Pyknosed Nuclei (%),U2OS; [10],12%
same,Population Tubulin-Different-Phenotype (%),U2OS; [10],11%
same,Total Cell Count,U2OS; [10],73
same,Population Apoptotic (%),U2OS; [11],73%
same,Population Fragmented Nuclei (%),U2OS; [11],20%
same,Population Healthy Nuclei (%),U2OS; [11],37%
same,Population Hoechst High Intensity Objects (%),U2OS; [11],12%
same,Population Membrane Permeable-Phenotype (%),U2OS; [11],46%
same,Population Mitochondria Different-Phenotype (%),U2OS; [11],94%
same,Population Mitotic Cells (%),U2OS; [11],26%
same,Population Normal (%),U2OS; [11],87%
same,Population Pyknosed Nuclei (%),U2OS; [11],41%
same,Population Tubulin-Different-Phenotype (%),U2OS; [11],98%
same,Total Cell Count,U2OS; [11],281
same,Population Apoptotic (%),U2OS; [12],68%
same,Population Fragmented Nuclei (%),U2OS; [12],17%
same,Population Healthy Nuclei (%),U2OS; [12],56%
same,Population Hoechst High Intensity Objects (%),U2OS; [12],6%
same,Population Membrane Permeable-Phenotype (%),U2OS; [12],56%
same,Population Mitochondria Different-Phenotype (%),U2OS; [12],93%
same,Population Mitotic Cells (%),U2OS; [12],31%
same,Population Normal (%),U2OS; [12],93%
same,Population Pyknosed Nuclei (%),U2OS; [12],26%
same,Population Tubulin-Different-Phenotype (%),U2OS; [12],82%
same,Total Cell Count,U2OS; [12],75
same,Growth Rate,"Fibroblast; 0 h, replicate number 1, timepoint 0 hours",1
same,Growth Rate,"Fibroblast; 6 h, replicate number 1, timepoint 6 hours",1
same,Growth Rate,"Fibroblast; 6 h, replicate number 2, timepoint 6 hours",0
same,Growth Rate,"Fibroblast; 12 h, replicate number 1, timepoint 12 hours",0
same,Growth Rate,"Fibroblast; 18 h, replicate number 1, timepoint 18 hours",0
same,Growth Rate,"Fibroblast; 24 h, replicate number 1, timepoint 24 hours",0
